Experimental data as given in ChEMBL document CHEMBL4118103, “Synthesis and Bioactivity Investigation of the Individual Components of Cyclic Lipopeptide Antibiotics” (J Med Chem, 2018).
≈ marks a conversion by molar mass, not a printed value. Bridge positions count the residues as written; N and C are the ends. Square brackets hold non-standard residues; d marks the D form. Peptide text beside a SMILES is read from it. * marks the point of attachment. Heptanoyl(6-Me) = CC(C)CCCCC(=O)*; X1 = CC[C@H](C)CCCCC(=O)*; Dab = NCC[C@H](N)C(=O)O; Nva = CCC[C@H](N)C(=O)O

Key:
Acinetobacter baumannii = assay: Antibacterial activity against Acinetobacter baumannii ATCC 19606 after 18 hrs by agar dilution method; assay type: functional; details: ATCC 19606 = CIP 70.34 = JCM 6841, 18 h
Outline: (§1)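 Serial two-fold agar dilution per CLSI; bacteria cultured in Mueller-Hinton broth, inoculum about 10^4 cfu/spot; final concentrations 0.03-128 µg/mL; plates incubated 35 °C for 18 h. MIC = lowest concentration preventing visible growth; representative of at least two independent experiments, a third run when the two disagreed.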

Escherichia coli [1] = assay: Antibacterial activity against extended-spectrum beta-lactamase producing Escherichia coli isolate 14-11 after 18 hrs by agar dilution method; assay type: functional; details: isolate 14-11, 18 h; outline: as §1
Pseudomonas aeruginosa = assay: Antibacterial activity against Pseudomonas aeruginosa ATCC 27853 after 18 hrs by agar dilution method; assay type: functional; details: ATCC 27853, 18 h; outline: as §1
Klebsiella pneumoniae [2] = assay: Antibacterial activity against NDM-1 producing Klebsiella pneumoniae ATCC BAA-2146 after 18 hrs by agar dilution method; assay type: functional; details: ATCC BAA-2146, 18 h; outline: as §1
Klebsiella pneumoniae [3] = assay: Antibacterial activity against extended-spectrum beta-lactamase producing Klebsiella pneumoniae 700603 after 18 hrs by agar dilution method; assay type: functional; details: Klebsiella pneumoniae, 700603, 18 h; outline: as §1
Mus musculus [4] = assay: Nephrotoxicity in ICR mouse assessed as induction of prominent nuclei at 2.5 mg/kg, iv bid for 7 days measured after 2 hrs post last dose by hematoxylin and eosin staining based assay; assay type: toxicity, organism-based; details: in vivo
Outline: (§2)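 ICR mice, 18-22 g, 4 weeks old, n=8 per group (4 male, 4 female); component in saline (0.25 mg/mL, kept at 4 °C) given iv at 2.5 mg/kg twice daily, 8 h apart, for 7 days. Kidneys taken 2 h after last dose, formalin-fixed, paraffin-embedded, sectioned, H&E stained and examined by light microscopy; saline controls included.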

[5] = (§3) Cytotoxicity against African green monkey Vero cells after 72 hrs by MTT assay; assay type: cell-based; details: chlorocebus sabaeus, Vero cells
Outline: (§4)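 Vero cells seeded at 2x10^3 cells/well, incubated 24 h at 37 °C, 5% CO2, then exposed to compound 72 h; MTT added for 2 h, medium removed, formazan dissolved in DMSO, absorbance read at 570 nm. Viability relative to untreated cells (100%); CC50 as mean ± SD of three independent experiments, each in triplicate.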

[6] = Acute toxicity in iv dosed ICR mouse assessed as survival measured daily for 7 days; assay type: organism-based; details: in vivo
Outline: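 ICR mice, 18 to 22 g, 4 weeks old, 10 per group (5 male, 5 female). Four to five intravenous dose groups per compound. Survival recorded daily for 7 days. LD50 (dose per kg body weight lethal to 50%) calculated by the Bliss method. LD50 values compared by one-way ANOVA.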

Mus musculus [7] = assay: Nephrotoxicity in ICR mouse assessed as tubular dilation at 2.5 mg/kg, iv bid for 7 days measured after 2 hrs post last dose by hematoxylin and eosin staining based assay; assay type: toxicity, organism-based; details: in vivo; outline: as §2
Mus musculus [8] = assay: Nephrotoxicity in ICR mouse assessed as pale tubular casts at 2.5 mg/kg, iv bid for 7 days measured after 2 hrs post last dose by hematoxylin and eosin staining based assay; assay type: toxicity, organism-based; details: in vivo; outline: as §2
Escherichia coli [9] = assay: Antibacterial activity against Escherichia coli ATCC 25922 after 18 hrs by agar dilution method; assay type: functional; details: ATCC 25922, 18 h; outline: as §1
Vero = assay: as §3; assay type: cell-based; details: chlorocebus sabaeus, vero, 72 h; outline: as §4

Compound | MIC (Acinetobacter baumannii) [µg/mL] | MIC (Escherichia coli [1]) [µg/mL] | MIC (Pseudomonas aeruginosa) [µg/mL] | MIC (Klebsiella pneumoniae [2]) [µg/mL] | MIC (Klebsiella pneumoniae [3]) [µg/mL] | Activity (Mus musculus [4]) | CC50 at 72 h [5] [µg/mL] | LD50 at 168 h [6] [mg/kg] | Activity (Mus musculus [7]) | Activity (Mus musculus [8]) | MIC (Escherichia coli [9]) [µg/mL] | CC50 (Vero) [µg/mL]
CC(C)CCCCC(=O)N[C@@H](CCN)C(=O)N[C@H](C(=O)N[C@@H](CCN)C(=O)N[C@H]1CCNC(=O)[C@H]([C@@H](C)O)NC(=O)[C@H](CCN)NC(=O)[C@H](CCN)NC(=O)[C@H]([C@@H](C)O)NC(=O)[C@@H](CC(C)C)NC(=O)[C@H](CCN)NC1=O)[C@@H](C)O | 1 (≈ 0.875 µM) | 0.25 (≈ 0.219 µM) | 0.5 (≈ 0.437 µM) | 0.5 (≈ 0.437 µM) | 0.5 (≈ 0.437 µM) | Non-Toxic | 276 (≈ 241 µM) | 13 | Non-Toxic | Non-Toxic | 0.5 (≈ 0.437 µM) | 
COLISTIN |  |  |  |  |  |  |  |  |  |  |  | 95
CC(C)CCCCC(=O)N[C@@H](CCN)C(=O)N[C@H](C(=O)N[C@@H](CCN)C(=O)N[C@H]1CCNC(=O)[C@H]([C@@H](C)O)NC(=O)[C@H](CCN)NC(=O)[C@H](CCN)NC(=O)[C@H](CC(C)C)NC(=O)[C@@H](CC(C)C)NC(=O)[C@H](CCN)NC1=O)[C@@H](C)O [COLISTIN B] ({Heptanoyl(6-Me)}-[Dab]T[Dab][Dab][Dab][dL]L[Dab][Dab]T; lactam 4-C) | 0.5 (≈ 0.433 µM) | 0.5 (≈ 0.433 µM) | 2 (≈ 1.73 µM) | 1 (≈ 0.865 µM) | 1 (≈ 0.865 µM) | Non-Toxic | 244 (≈ 211 µM) | 11.3 | Non-Toxic | Non-Toxic | 0.5 (≈ 0.433 µM) | 
CC(C)CCCCC(=O)N[C@@H](CCN)C(=O)N[C@H](C(=O)N[C@@H](CCN)C(=O)N[C@H]1CCNC(=O)[C@H]([C@@H](C)O)NC(=O)[C@H](CCN)NC(=O)[C@H](CCN)NC(=O)[C@H](C(C)C)NC(=O)[C@@H](CC(C)C)NC(=O)[C@H](CCN)NC1=O)[C@@H](C)O ({Heptanoyl(6-Me)}-[Dab]T[Dab][Dab][Dab][dL]V[Dab][Dab]T; lactam 4-C) | 1 (≈ 0.876 µM) | 0.25 (≈ 0.219 µM) | 2 (≈ 1.75 µM) | 0.5 (≈ 0.438 µM) | 0.5 (≈ 0.438 µM) |  | 225 (≈ 197 µM) | 13.2 |  |  | 0.5 (≈ 0.438 µM) | 
CCC[C@@H]1NC(=O)[C@@H](CC(C)C)NC(=O)[C@H](CCN)NC(=O)[C@@H](NC(=O)[C@H](CCN)NC(=O)[C@@H](NC(=O)[C@H](CCN)NC(=O)CCCCC(C)C)[C@@H](C)O)CCNC(=O)[C@H]([C@@H](C)O)NC(=O)[C@H](CCN)NC(=O)[C@H](CCN)NC1=O ({Heptanoyl(6-Me)}-[Dab]T[Dab][Dab][Dab][dL][Nva][Dab][Dab]T; lactam 4-C) | 0.5 (≈ 0.438 µM) | 0.25 (≈ 0.219 µM) | 1 (≈ 0.876 µM) | 0.5 (≈ 0.438 µM) | 0.5 (≈ 0.438 µM) |  | 168 (≈ 147 µM) | 12.4 |  |  | 0.5 (≈ 0.438 µM) | 
CC[C@H](C)[C@@H]1NC(=O)[C@@H](CC(C)C)NC(=O)[C@H](CCN)NC(=O)[C@@H](NC(=O)[C@H](CCN)NC(=O)[C@@H](NC(=O)[C@H](CCN)NC(=O)CCCCC(C)C)[C@@H](C)O)CCNC(=O)[C@H]([C@@H](C)O)NC(=O)[C@H](CCN)NC(=O)[C@H](CCN)NC1=O | 1 (≈ 0.865 µM) | 0.5 (≈ 0.433 µM) | 2 (≈ 1.73 µM) | 1 (≈ 0.865 µM) | 0.5 (≈ 0.433 µM) |  | 199 (≈ 172 µM) | 12.9 |  |  | 1 (≈ 0.865 µM) | 
CC[C@H](C)CCCCC(=O)N[C@@H](CCN)C(=O)N[C@H](C(=O)N[C@@H](CCN)C(=O)N[C@H]1CCNC(=O)[C@H]([C@@H](C)O)NC(=O)[C@H](CCN)NC(=O)[C@H](CCN)NC(=O)[C@H]([C@@H](C)O)NC(=O)[C@@H](CC(C)C)NC(=O)[C@H](CCN)NC1=O)[C@@H](C)O (X1-[Dab]T[Dab][Dab][Dab][dL]T[Dab][Dab]T; lactam 4-C) | 0.5 (≈ 0.432 µM) | ≤ 0.03 | 1 (≈ 0.864 µM) | 0.5 (≈ 0.432 µM) | 0.25 (≈ 0.216 µM) |  | 96 (≈ 82.9 µM) | 11.4 |  |  | 0.25 (≈ 0.216 µM) | 
CC(C)CCCCC(=O)N[C@@H](CCN)C(=O)N[C@H](C(=O)N[C@H](CO)C(=O)N[C@H]1CCNC(=O)[C@H]([C@@H](C)O)NC(=O)[C@H](CCN)NC(=O)[C@H](CCN)NC(=O)[C@H]([C@@H](C)O)NC(=O)[C@@H](CC(C)C)NC(=O)[C@H](CCN)NC1=O)[C@@H](C)O ({Heptanoyl(6-Me)}-[Dab]T[dS][Dab][Dab][dL]T[Dab][Dab]T; lactam 4-C) | 0.12 (≈ 0.106 µM) | 0.12 (≈ 0.106 µM) | 4 (≈ 3.54 µM) | 0.5 (≈ 0.442 µM) | 0.5 (≈ 0.442 µM) | Toxic | 318 (≈ 281 µM) | 20.5 | Toxic | Toxic | 0.25 (≈ 0.221 µM) | 
CC(C)CCCCC(=O)N[C@@H](CCN)C(=O)N[C@H](C(=O)N[C@H](CO)C(=O)N[C@H]1CCNC(=O)[C@H]([C@@H](C)O)NC(=O)[C@H](CCN)NC(=O)[C@H](CCN)NC(=O)[C@H]([C@@H](C)O)NC(=O)[C@@H](Cc2ccccc2)NC(=O)[C@H](CCN)NC1=O)[C@@H](C)O ({Heptanoyl(6-Me)}-[Dab]T[dS][Dab][Dab][dF]T[Dab][Dab]T; lactam 4-C) | 0.25 (≈ 0.215 µM) | 0.25 (≈ 0.215 µM) | 2 (≈ 1.72 µM) | 0.5 (≈ 0.429 µM) | 0.5 (≈ 0.429 µM) | Non-Toxic | > 500 | 17 | Non-Toxic | Non-Toxic | 0.25 (≈ 0.215 µM) | 
CC(C)CCCCC(=O)N[C@@H](CCN)C(=O)N[C@H](C(=O)N[C@@H](CCN)C(=O)N[C@H]1CCNC(=O)[C@H]([C@@H](C)O)NC(=O)[C@H](CCN)NC(=O)[C@H](CCN)NC(=O)[C@H](CC(C)C)NC(=O)[C@@H](Cc2ccccc2)NC(=O)[C@H](CCN)NC1=O)[C@@H](C)O [POLYMYXIN B2] ({Heptanoyl(6-Me)}-[Dab]T[Dab][Dab][Dab][dF]L[Dab][Dab]T; lactam 4-C) | 0.5 (≈ 0.42 µM) | 0.5 (≈ 0.42 µM) | 2 (≈ 1.68 µM) | 1 (≈ 0.841 µM) | 1 (≈ 0.841 µM) | Toxic | 159 (≈ 134 µM) | 12.6 | Toxic | Toxic | 0.5 (≈ 0.42 µM) | 
